{
  "source": "ChEMBL document CHEMBL1125147",
  "about": "“Nonsteroidal cardiotonics. 3. New 4,5-dihydro-6-(1H-indol-5-yl)pyridazin-3(2H)-ones and related compounds with positive inotropic activities” (1990)",
  "key": {"Rattus norvegicus [1]": {"system": "Rattus norvegicus", "test": "Effective dose required to produce an increase in dP/dt by 1500 mmHg/s from that of the control in the anesthetized rats.", "type": "functional", "in_short": "(§1)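 Male SPF Sprague–Dawley rats (350–450 g), thiabutarbital sodium 80–100 mg/kg ip, tracheotomized. LV pressure measured by a Millar microtip catheter passed via the right carotid artery. Compounds given as jugular iv bolus (0.5 mL/kg) in increasing doses every 10 min. Readings taken 10 min post-dose as steady state. ED1.5 (dP/dt +1500 mmHg/s at LVP 50 mmHg) from log-linear regression, log means. Max = peak rise in dP/dt and the dose giving it.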"}, "Felis catus [2]": {"system": "Felis catus", "test": "Effective dose required to produce an increase in dP/dt by 1500 mmHg/s from that of the control in the anesthetized cats.", "type": "functional", "in_short": "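Cats of both sexes, pentobarbitone 45 mg/kg ip plus 0.1 mg/kg min infusion, pump-ventilated, open chest. Dextran 10 mL/kg iv and desacetylmetipranolol 0.3 mg/kg iv for β-blockade failure. LV pressure by Millar tip catheter via the auricle. Increasing iv bolus doses every 10 min, read at 10 min. ED1.5 (dP/dt +1500 mmHg/s at LVP 50 mmHg) by log-linear regression, log means.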"}, "Felis catus [3]": {"system": "Felis catus", "test": "Maximum increase in dP/dt from that of the control in the anesthetized cats at dose 10.0 mg/kg"}, "Rattus norvegicus [4]": {"system": "Rattus norvegicus", "test": "Maximum increase in dP/dt from that of the control in the anesthetized rats at dose 10.0 mg/kg", "type": "functional", "in_short": "as §1"}},
  "data": [
    {"smiles": "CC1(C)C(=O)NN=C1c1ccc2[nH]c(-c3ccncc3)cc2c1", "values": [
      {"measurement": "ED1.5", "setting": "Rattus norvegicus [1]", "value": 0.25, "unit": "mg/kg"}
    ]},
    {"smiles": "Cc1c(-c2ccncc2)[nH]c2ccc(C3=NNC(=O)CC3)cc12", "values": [
      {"measurement": "ED1.5", "setting": "Rattus norvegicus [1]", "value": 0.08, "unit": "mg/kg"}
    ]},
    {"smiles": "Cc1c(-c2ccncc2)[nH]c2ccc(C3=NNC(=O)CC3C)cc12", "note": "(stereo not given)", "values": [
      {"measurement": "ED1.5", "setting": "Rattus norvegicus [1]", "value": 0.02, "unit": "mg/kg"}
    ]},
    {"smiles": "O=C1CCC(c2ccc3[nH]c(-c4ccccc4O)cc3c2)=NN1", "values": [
      {"measurement": "ED1.5", "setting": "Rattus norvegicus [1]", "value": 1.04, "unit": "mg/kg"}
    ]},
    {"smiles": "COc1ccc(-c2nc3cc(C4=NNC(=O)CC4C)ccc3[nH]2)cc1", "note": "(stereo not given) [PIMOBENDAN]", "values": [
      {"measurement": "ED1.5", "setting": "Rattus norvegicus [1]", "value": 1.31, "unit": "mg/kg"},
      {"measurement": "ED1.5", "setting": "Felis catus [2]", "value": 0.6, "unit": "mg/kg"},
      {"measurement": "Max", "setting": "Felis catus [3]", "value": 2.9, "unit": "mHg/s"}
    ]},
    {"smiles": "Oc1cnc(-c2ccc3[nH]c(-c4ccncc4)cc3c2)cn1", "values": [
      {"measurement": "ED1.5", "setting": "Rattus norvegicus [1]", "value": 0.15, "unit": "mg/kg"}
    ]},
    {"smiles": "CCOC(=O)c1cc2cc(C3=NNC(=O)CC3)ccc2[nH]1", "values": [
      {"measurement": "ED1.5", "setting": "Rattus norvegicus [1]", "value": 1.5, "unit": "mg/kg"}
    ]},
    {"smiles": "CC1CC(=O)NN=C1c1ccc2[nH]c(-c3ccncc3)cc2c1", "note": "(stereo not given)", "values": [
      {"measurement": "ED1.5", "setting": "Rattus norvegicus [1]", "value": 0.02, "unit": "mg/kg"},
      {"measurement": "ED1.5", "setting": "Felis catus [2]", "value": 0.007, "unit": "mg/kg"}
    ]},
    {"smiles": "Cc1[nH]c(=O)c(C#N)cc1-c1ccncc1", "note": "[MILRINONE]", "values": [
      {"measurement": "ED1.5", "setting": "Rattus norvegicus [1]", "value": 0.15, "unit": "mg/kg"},
      {"measurement": "ED1.5", "setting": "Felis catus [2]", "value": 0.04, "unit": "mg/kg"},
      {"measurement": "Max", "setting": "Rattus norvegicus [4]", "value": 3.4, "unit": "mHg/s"}
    ]},
    {"smiles": "CCc1c(-c2ccncc2)[nH]c2ccc(C3=NNC(=O)CC3)cc12", "values": [
      {"measurement": "ED1.5", "setting": "Rattus norvegicus [1]", "value": 1.1, "unit": "mg/kg"}
    ]},
    {"smiles": "O=C1CCC(c2ccc3[nH]c(-c4ccncc4)cc3c2)=NN1", "values": [
      {"measurement": "ED1.5", "setting": "Rattus norvegicus [1]", "value": 0.04, "unit": "mg/kg"}
    ]},
    {"smiles": "O=C1CCC(c2ccc3[nH]c(-c4ccnnc4)cc3c2)=NN1", "values": [
      {"measurement": "ED1.5", "setting": "Rattus norvegicus [1]", "value": 0.02, "unit": "mg/kg"}
    ]},
    {"smiles": "O=C1COC(c2ccc3[nH]c(-c4ccncc4)cc3c2)=NN1", "values": [
      {"measurement": "ED1.5", "setting": "Rattus norvegicus [1]", "value": 0.7, "unit": "mg/kg"}
    ]},
    {"smiles": "O=C1CCC(c2ccc3[nH]c(-c4cscn4)cc3c2)=NN1", "values": [
      {"measurement": "ED1.5", "setting": "Rattus norvegicus [1]", "value": 0.26, "unit": "mg/kg"}
    ]},
    {"smiles": "O=C1CCC(c2ccc3[nH]c(-c4cccnc4)cc3c2)=NN1", "values": [
      {"measurement": "ED1.5", "setting": "Rattus norvegicus [1]", "value": 2.5, "unit": "mg/kg"}
    ]}
  ]
}
